Reference: PubChem BioAssay
Records with an inconclusive call do not appear.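 How the source made its calls, unless noted: active means viability at or below 27.92% in each of two runs, the all-compound median minus 4 SD; inconclusive means no clear call, values can overlap the other calls; inactive means the rest.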

Legend:
[1] = S. cerevisiae growth inhibition in permissive medium (OD615), pilot counter-assay for S. cerevisiae lifespan shortening project, permissive growth control (AID 705;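 active means growth inhibition above 25% in both replicates, a cutoff set 3 SD above the mean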); conditions: OD615, 24 h, at 10 µM, active compounds read high
Outline: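 Timing: 24 h exposure, 30 °C / Material: Saccharomyces cerevisiae strain carrying genetically modified DeaD replicative-lifespan system / Signal: OD at 615 nm / Compound: 10 µM single dose, 0.25% DMSO / Medium: SC raffinose/galactose permissive medium / Evaluation: reduction in yeast growth (OD615)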

[2] = S. cerevisiae growth inhibition in restrictive medium, OD615, pilot screen, restrictive growth control, yeast lifespan reduction project (AID 706;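 active means growth inhibition above a set limit, 3 SD over mean compound inhibition, in both replicates, cut at about 43% in these data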;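 further: modified DeaD lifespan yeast strain shifted to restrictive glucose medium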); conditions: OD615, 48 h, at 10 µM, active compounds read high
Outline: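 System: Engineered S. cerevisiae DeaD strain | Detection: OD615 | Buffer or medium: CSMM-D glucose medium | Doses: 10 µM compound, 0.25% DMSO | Timing: 4 h pre-growth plus 48 h compound exposure, 30 °C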

[3] = doxorubicin toxicity protection in MRP-1 cells – H69AR cells, CellTiter-Glo, duplicate, MRP-1 activator project, pilot screen (AID 807;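 active means viability increase at or above a cutoff of the median across tested compounds plus 3 SD, cut at about 8.5% in these data, passing the limit was not always enough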;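 further: compound pretreatment 18-22 h then 72 h combined with doxorubicin; 0% = doxorubicin alone and 100% = vehicle without doxorubicin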); conditions: H69AR viability with doxorubicin, CellTiter-Glo luminescence; at 10 µM; active compounds read high
[4] = viability of HCT116 without oncogenic beta-catenin – human colon tumor cells, pilot screen (AID 823;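 active means cell viability at or below a set limit in both duplicate runs, the limit being the all-compound median minus 4 SD, cut at about 23% in these data, passing the limit was not always enough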;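 further: 0% = wells killed by 20 µM Hyamine and 100% = untreated DMSO cell wells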); conditions: HCT116 beta-catenin knockout viability, CellTiter-Glo, 60 h; at 10 µM; active compounds read low
[5] = viability of PTEN-null HCT116 cells – cell-based, HCT116 clonal line, CellTiter-Glo, pilot screen (AID 824); conditions: HCT116 PTEN-deleted viability, 60 h, at 10 µM, active compounds read low;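 further: 0% = 20 µM Hyamine control and 100% = vehicle cell control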
[6] = RAM pathway blockade in budding yeast – dse1pr::URA3 reporter, 5-FOA selection, pilot screen (AID 869;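 active means inhibition over a set limit, the all-compound mean plus 3 SD, in both replicate runs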;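 further: 0% = DMSO wells with no growth and 100% = 10 µM 1-NA-PP1 with full growth; RAM network block rescues cells from 5-FOA so hits raise OD615 growth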); conditions: S. cerevisiae dse1pr::URA3 5-FOA growth, OD615, 2 d; at 10 µM; active compounds read high; strain carries analog-sensitive mutant Cbk1 kinase
[7] = RAM signaling pathway blockade in yeast – S. cerevisiae, Pdr1DBD-CYC8 efflux-inhibited sensitized strain, primary screen (AID 1298;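 active means RAM network inhibition above 8.4% in each of two replicates, 3 SD over the compound average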;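 further: 0% = DMSO untreated cells without growth and 100% = 10 µM 1-NA-PP1 full growth; higher means more yeast growth rescued from 5-FOA killing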); conditions: S. cerevisiae cbk1-as DSE1-URA3 strain, 5-FOA growth OD615, 2 d; at 50 µM; active compounds read high

COc1ccc(C(=S)N(C)C)cc1OC
inactive: growth inhibition [1] 11.9% | growth inhibition [2] 16.9% | viability increase [3] -0.25% | viability [4] 98.8% | viability [5] 98.6% | inhibition [6] 3.66% | RAM network inhibition [7] 1.53%

COc1cccc(C(=O)Nc2ccc(S(=O)(=O)Nc3onc(C)c3C)cc2)c1
inactive: growth inhibition [1] -9.3% | growth inhibition [2] -14.8% | viability increase [3] 0.25% | viability [4] 96.1% | viability [5] 97.9% | inhibition [6] 1.99% | RAM network inhibition [7] 7.93%

CCOC(=O)CNc1c(N2CCN(c3ccccn3)CC2)c(=O)c1=O
inactive: growth inhibition [1] 2.94% | growth inhibition [2] 13.8% | viability increase [3] -1.12% | viability [4] 110% | viability [5] 102% | inhibition [6] 1.91% | RAM network inhibition [7] -0.36%

CCOc1ccc(C(=O)CCNC(Cc2cnc[nH]2)C(=O)O)cc1 (configuration not stated)
inactive: growth inhibition [1] 5.56% | growth inhibition [2] 8.23% | viability increase [3] -2.31% | viability [4] 95.1% | viability [5] 92.7% | inhibition [6] 2.15% | RAM network inhibition [7] 4.96%

COc1ccc2nc(NC(=O)C3CCCN3S(=O)(=O)c3ccc(C)cc3)sc2c1 (configuration not stated)
inactive: growth inhibition [1] -6.88% | growth inhibition [2] -4% | viability increase [3] -1.48% | viability [4] 69.3% | viability [5] 72% | inhibition [6] 1.23% | RAM network inhibition [7] 6.79%

CCc1c(C)nc2[nH]nc(-c3ccccc3)n2c1=O
inactive: growth inhibition [1] -20.2% | growth inhibition [2] -10.2% | viability increase [3] 0.32% | viability [4] 96.2% | viability [5] 99.1% | inhibition [6] 1.69% | RAM network inhibition [7] 4.8%

CCOC(=O)c1c(C)n(C)c2ccc(OCC(N)=O)cc12
inactive: growth inhibition [1] -3.96% | growth inhibition [2] -11% | viability increase [3] -4.45% | viability [4] 100% | viability [5] 99.3% | inhibition [6] 1.96% | RAM network inhibition [7] 6.79%

CCOC(=O)C1CCCN(C(=O)c2ccc(CS(=O)(=O)c3ccc(C)cc3)o2)C1 (configuration not stated)
inactive: growth inhibition [1] -0.315% | growth inhibition [2] -6.29% | viability increase [3] -2.78% | viability [4] 110% | viability [5] 101% | inhibition [6] 1.16% | RAM network inhibition [7] 3.23%

c1ccc(CNc2nc3ccccc3[nH]2)cc1
inactive: growth inhibition [1] -4.7% | growth inhibition [2] 2.9% | viability increase [3] -5.29% | viability [4] 75.8% | viability [5] 80.7% | inhibition [6] 1.3% | RAM network inhibition [7] 0.44%

Cc1cc(C)nc(N(C#N)Cc2ccccc2Cl)n1
inactive: growth inhibition [1] -8.69% | growth inhibition [2] 4.5% | viability increase [3] -3.71% | viability [4] 99.7% | viability [5] 95.5% | inhibition [6] 1.48% | RAM network inhibition [7] -0.21%

CSc1nnc(Cn2c(=O)sc3ccccc32)n1C
inactive: growth inhibition [1] -4.88% | growth inhibition [2] -13% | viability increase [3] -1.82% | viability [4] 109% | viability [5] 99.4% | inhibition [6] 1.94% | RAM network inhibition [7] 6.98%

COCCNC(=O)C1c2cc(OC)c(OC)cc2C(=O)N(C)C1c1cccnc1 (configuration not stated)
inactive: growth inhibition [1] -5.99% | growth inhibition [2] -8.46% | viability increase [3] 0.41% | viability [4] 91.3% | viability [5] 92% | inhibition [6] -0.34% | RAM network inhibition [7] 5.06%

O=CN1CCN(C(C(=O)NC2CCCC2)c2ccc(Cl)cc2)CC1 (configuration not stated)
inactive: growth inhibition [1] -7.98% | growth inhibition [2] 4.62% | viability increase [3] -1.14% | viability [4] 86.2% | viability [5] 88.5% | inhibition [6] 0.795% | RAM network inhibition [7] 2.38%

CCOc1ccc(/C=C\C(C)=N\O)cc1
inactive: growth inhibition [1] -0.67% | growth inhibition [2] 0.775% | viability increase [3] -2.74% | viability [4] 90.3% | viability [5] 96.3% | inhibition [6] 0.065% | RAM network inhibition [7] 2.82%

CCOC(=O)C1=C(O)/C(=C/N(C)C)N=C1C
inactive: growth inhibition [1] 4.34% | growth inhibition [2] 5.5% | viability increase [3] -0.31% | viability [4] 103% | viability [5] 106% | inhibition [6] 3.19% | RAM network inhibition [7] 0.56%

CCC(=O)Nc1ccccc1C(=O)N1CCN(Cc2ccccc2)CC1
inactive: growth inhibition [1] 2.08% | growth inhibition [2] 3.03% | viability increase [3] -1.2% | viability [4] 99.8% | viability [5] 99.7% | inhibition [6] 1.6% | RAM network inhibition [7] 3.32%

Cc1c(C(=O)NCCN2CCOCC2)oc2ccc(S(=O)(=O)N3CCCCCC3)cc12
inactive: growth inhibition [1] -3.55% | growth inhibition [2] -1.55% | viability increase [3] -2.1% | viability [4] 86.1% | viability [5] 90.6% | inhibition [6] 1.15% | RAM network inhibition [7] -1.39%

Cc1ccc(CNC(=O)c2ccc(Br)o2)cc1
inactive: growth inhibition [1] -14.5% | growth inhibition [2] -1.29% | viability increase [3] -0.67% | viability [4] 96.9% | viability [5] 98.1% | inhibition [6] 0.885% | RAM network inhibition [7] 3.41%

O=C(C1CC1)N1CCc2cc(Br)cc(S(=O)(=O)NCc3ccccn3)c21
inactive: growth inhibition [1] -8.05% | growth inhibition [2] -19% | viability increase [3] -1.89% | viability [4] 99.2% | viability [5] 96.9% | inhibition [6] 1.32% | RAM network inhibition [7] 5.17%

CCCc1nc(SCC(=O)NCc2ccc3c(c2)OCO3)c2c(=O)n(C)c(=O)n(C)c2n1
inactive: growth inhibition [1] 1.28% | growth inhibition [2] 7.41% | viability increase [3] -6.51% | viability [4] 61.1% | viability [5] 57.5% | inhibition [6] 2.25% | RAM network inhibition [7] 5.66%

CCOC(=O)CC(=O)Nc1ccc(Br)cc1C(=O)O
inactive: growth inhibition [1] -18.4% | growth inhibition [2] -18.8% | viability increase [3] 1.24% | viability [4] 101% | viability [5] 97.2% | inhibition [6] 2.16% | RAM network inhibition [7] 7.52%

COC(=O)C1=C(C)NC(=O)NC1C1CC=CCC1 (configuration not stated)
inactive: growth inhibition [1] -13.7% | growth inhibition [2] -8.8% | viability increase [3] 0.06% | viability [4] 96.2% | viability [5] 95.5% | inhibition [6] 3.1% | RAM network inhibition [7] 6.9%

Cn1c(=O)[nH]c(=O)c2c1nc(N1CCC(Cc3ccccc3)CC1)n2Cc1ccccc1
inactive: growth inhibition [1] -19.2% | growth inhibition [2] -10.1% | viability increase [3] -6.11% | viability [4] 82.8% | viability [5] 69.5% | inhibition [6] 2.9% | RAM network inhibition [7] 3.08%

CC(C)NC(=O)NC(=O)COc1ncnc2sccc12
inactive: growth inhibition [1] -4.68% | growth inhibition [2] -7.55% | viability increase [3] -1.28% | viability [4] 97.6% | viability [5] 105% | inhibition [6] 1.22% | RAM network inhibition [7] 2.67%

COc1ccccc1-c1nnc(SCC(=O)Nc2ccc(Cl)cc2Cl)o1
inactive: growth inhibition [1] -2.08% | growth inhibition [2] 9.34% | viability increase [3] 2.61% | viability [4] 97.4% | viability [5] 91.1% | inhibition [6] 1.71% | RAM network inhibition [7] 8.66%

CCC(C)Nc1nc2c(c(=O)n(C)c(=O)n2C)n1Cc1ccc(Cl)cc1 (configuration not stated)
inactive: growth inhibition [1] -0.995% | growth inhibition [2] -4.79% | viability increase [3] -4.21% | viability [4] 79% | viability [5] 70.6% | inhibition [6] -0.035% | RAM network inhibition [7] 4.57%

COc1ccc(C2C3=C(CC(C)(C)CC3=O)Nc3c2c(=O)[nH]c(=O)n3Cc2ccccc2)cc1 (configuration not stated)
inactive: growth inhibition [1] -7% | growth inhibition [2] 6.84% | viability increase [3] -2.53% | viability [4] 89.5% | viability [5] 74.5% | inhibition [6] 1.65% | RAM network inhibition [7] 6.38%

Cc1cccc(NC(=O)CCNS(=O)(=O)c2cccc3nsnc23)c1
inactive: growth inhibition [1] -7.62% | growth inhibition [2] -12.6% | viability increase [3] -2.32% | viability [4] 94.5% | viability [5] 90.7% | inhibition [6] 1.34% | RAM network inhibition [7] 1.66%

O=C(NCc1ccco1)C1CCN(S(=O)(=O)c2cccc3cccnc23)CC1
inactive: growth inhibition [1] 5.31% | growth inhibition [2] 5.93% | viability increase [3] -2.72% | viability [4] 99.4% | viability [5] 93.8% | inhibition [6] 2.12% | RAM network inhibition [7] 2.63%

O=C(CN(c1ccc(F)cc1)S(=O)(=O)c1ccc2c(c1)OCCO2)N1CCOCC1
inactive: growth inhibition [1] -3.38% | growth inhibition [2] -12.4% | viability increase [3] -2.08% | viability [4] 107% | viability [5] 104% | inhibition [6] 0.625% | RAM network inhibition [7] 2.45%

Cc1ccc(S(=O)(=O)N(C)CCCC(=O)Nc2ccncc2)cc1
inactive: growth inhibition [1] -2.16% | growth inhibition [2] -6.8% | viability increase [3] -0.64% | viability [4] 79.4% | viability [5] 79% | inhibition [6] 0.13% | RAM network inhibition [7] 1.94%

COc1ccc(NC(=O)C2=C(C)NC(=O)NC2c2cccc(OC)c2OC)c(OC)c1 (configuration not stated)
inactive: growth inhibition [1] -15.4% | growth inhibition [2] -22.3% | viability increase [3] 0.09% | viability [4] 103% | viability [5] 103% | inhibition [6] 0.405% | RAM network inhibition [7] -1.04%

COc1ccc(C(=O)N2CCN(S(=O)(=O)c3ccc(C)cc3C)CC2)cc1OC
inactive: growth inhibition [1] -11.3% | growth inhibition [2] -13.3% | viability increase [3] 0.12% | viability [4] 93.2% | viability [5] 90.3% | inhibition [6] 1.12% | RAM network inhibition [7] 2.18%

O=C(C1CCN(S(=O)(=O)c2cccc3cccnc23)CC1)N1CC=C(c2ccccc2)CC1
inactive: growth inhibition [1] 6.34% | growth inhibition [2] 9.98% | viability increase [3] -2.61% | viability [4] 79.9% | viability [5] 83% | inhibition [6] 1.93% | RAM network inhibition [7] 2.07%

Cn1c(NC(=O)CCC2CCCCC2)cc(=O)n(C)c1=O
inactive: growth inhibition [1] -1.97% | growth inhibition [2] -10.8% | viability increase [3] 2.29% | viability [4] 92.9% | viability [5] 83.6% | inhibition [6] 0.52% | RAM network inhibition [7] -1.2%

CC(=O)c1cccc(NC2c3ccccc3C(=O)N2Cc2ccc3c(c2)OCO3)c1 (configuration not stated)
inactive: growth inhibition [1] -2.94% | growth inhibition [2] 7.7% | viability increase [3] -2.61% | viability [4] 92.7% | viability [5] 79.6% | inhibition [6] 2.9% | RAM network inhibition [7] 2.2%
